Experimental data published in ChEMBL document CHEMBL2157911, “Synthesis and biological evaluation of a series of podophyllotoxins derivatives as a class of potent antitubulin agents” (Bioorg Med Chem, 2012).

Assays:
K562 = assay: Cytotoxicity against human K562 cells after 48 hrs; format: functional, cell-based; conditions: K562, 48 h
In short: (§1)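 Cells were grown in RPMI 1640 with 10% fetal serum, 2 mM L-glutamine, […], penicillin and streptomycin. Log-phase cells were seeded, left 24 h at 37 °C/5% CO2 to attach, then exposed to 0–100 µM compound for 48 h (DMSO <0.1%), five wells per concentration.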

SGC-7901 = assay: Cytotoxicity against human SGC7901 cells after 48 hrs; format: functional, cell-based; conditions: SGC-7901, 48 h; in short: as §1
HepG2 = assay: Cytotoxicity against human HepG2 cells after 48 hrs; format: functional, cell-based; conditions: HepG2, 48 h; in short: as §1
HeLa = assay: Cytotoxicity against human HeLa cells after 48 hrs; format: functional, cell-based; in short: as §1
[1] = Inhibition of goat brain tubulin polymerization after 30 mins; design: species or system Capra hircus
In short: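 Goat brain tubulin was purified by two polymerization–depolymerization cycles. Tubulin (10 µM) was incubated with compound at 0, 10, 20, 40 or 60 µM in buffer containing 20% glycerol and […] at 37 °C, then cooled to 0 °C. Assembly was followed turbidimetrically in a fluorescence plate reader.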

CCCN(CCC)/C(CCO[C@@H]1c2cc3c(cc2[C@@H](c2cc(OC)c(OC)c(OC)c2)[C@H]2C(=O)OC[C@@H]21)OCO3)=N/S(C)(=O)=O
IC50 (K562): 2.96 µM
IC50 (SGC-7901): 2.87 µM
IC50 (HepG2): 2.14 µM
IC50 (HeLa): 2.63 µM

COc1cc([C@@H]2c3cc4c(cc3[C@@H](OCC/C(=N\S(C)(=O)=O)NCc3ccccc3)[C@H]3COC(=O)[C@H]23)OCO4)cc(OC)c1OC
IC50 (K562): 12.1 µM
IC50 (SGC-7901): 19.2 µM
IC50 (HepG2): 17.9 µM
IC50 (HeLa): 11.2 µM

COc1cc([C@@H]2c3cc4c(cc3[C@@H](OCC/C(=N\S(C)(=O)=O)N3CCCCC3)[C@H]3COC(=O)[C@H]23)OCO4)cc(OC)c1OC
IC50 (K562): 9.01 µM
IC50 (SGC-7901): 18.2 µM
IC50 (HepG2): 57.1 µM
IC50 (HeLa): 10.4 µM

COc1cc([C@@H]2c3cc4c(cc3[C@@H](OCC/C(=N\S(C)(=O)=O)N3CCCC3)[C@H]3COC(=O)[C@H]23)OCO4)cc(OC)c1OC
IC50 (K562): 8.34 µM
IC50 (SGC-7901): 11.2 µM
IC50 (HepG2): 20.8 µM
IC50 (HeLa): 5.99 µM

COc1cc([C@@H]2c3cc4c(cc3[C@@H](OCC/C(=N\S(C)(=O)=O)N(C3CCCCC3)C3CCCCC3)[C@H]3COC(=O)[C@H]23)OCO4)cc(OC)c1OC
IC50 (K562): 2.61 µM
IC50 (SGC-7901): 3.21 µM
IC50 (HepG2): 1.95 µM
IC50 (HeLa): 4.33 µM

COc1cc([C@@H]2c3cc4c(cc3[C@@H](OCC/C(N)=N\S(C)(=O)=O)[C@H]3COC(=O)[C@H]23)OCO4)cc(OC)c1OC
IC50 (K562): 3.48 µM
IC50 (SGC-7901): 4.31 µM
IC50 (HepG2): 2.87 µM
IC50 (HeLa): 3.75 µM

COc1cc([C@@H]2c3cc4c(cc3[C@@H](OCC/C(=N\S(C)(=O)=O)N(C)C)[C@H]3COC(=O)[C@H]23)OCO4)cc(OC)c1OC
IC50 (K562): 5.18 µM
IC50 (SGC-7901): 3.71 µM
IC50 (HepG2): 4.17 µM
IC50 (HeLa): 2.58 µM

COc1cc2c(c(OC)c1OC)-c1ccc(OC)c(=O)cc1[C@@H](NC(C)=O)CC2 [COLCHICINE]
IC50 (K562): 0.55 µM
IC50 (SGC-7901): 0.05 µM
IC50 (HepG2): 0.02 µM
IC50 (HeLa): 0.1 µM

COc1cc([C@@H]2c3cc4c(cc3[C@H](O)[C@H]3COC(=O)[C@H]23)OCO4)cc(OC)c1OC [PODOFILOX]
IC50 (K562): 4.51 µM
IC50 (SGC-7901): 0.34 µM
IC50 (HepG2): 0.51 µM
IC50 [1]: 24 µM
IC50 (HeLa): 0.14 µM
